Tests used:
TMD8 cells = test: Growth inhibition, ATP-based luminescent assay; assay type: cell-based, human; conditions: TMD8
How it was run: (§1)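 Cells received a single dose of test compound over a concentration range and proliferation was read at 48 hr by luminescent ATP quantification. Luminescence was converted to cell number using per-line standard curves built from trypan blue counts. Viability was normalised to controls and expressed as 1 − fractional viability, and GI25/GI50 were fitted. Experiments were run three times in triplicate.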

[1] = target: MALT1 active site mutant C464A (Homo sapiens, UniProt Q9UDY8, C464A); test: LC-MS covalent modification, mutant; assay type: binding
caspase-3 = caspase-3 (Homo sapiens, UniProt P42574); test: Caspase selectivity; assay type: biochemical
Sequence of caspase-3 (P42574 29-175 limits assumed, species assumed): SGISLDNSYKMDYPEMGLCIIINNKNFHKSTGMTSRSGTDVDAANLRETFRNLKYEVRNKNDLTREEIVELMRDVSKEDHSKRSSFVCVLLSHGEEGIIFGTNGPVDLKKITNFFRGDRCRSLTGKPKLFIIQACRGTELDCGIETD
Sequence of caspase-3 (P42574 176-277 limits assumed, species assumed): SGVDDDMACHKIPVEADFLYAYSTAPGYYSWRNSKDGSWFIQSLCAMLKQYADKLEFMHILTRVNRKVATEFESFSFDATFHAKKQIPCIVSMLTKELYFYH

U2932 cells = test: Growth inhibition, ATP-based luminescent assay; assay type: cell-based, human; conditions: U2932, single dose, 48 hr
How it was run: as §1

[2] = test system: primary human GCB DLBCL cells; test: Primary human DLBCL ex vivo viability, trypan blue; assay type: cell-based; conditions: 0.8 µM, 48 hr
How it was run: (§2)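 Single-cell suspensions came from lymph-node biopsies of five DLBCL patients, prepared by physical disruption and density-gradient separation. GCB versus non-GCB status was assigned by Hans-criteria IHC. Cells were cultured in RPMI with 20% FBS and antibiotics and exposed to 0.8 µM test compound (1 µM for one patient) or DMSO in quadruplicate for 48 hr. Cell number and viability were counted by trypan blue and normalised to vehicle.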

HBL-1 xenografts = test: HBL-1 xenograft in NOD-SCID mice; assay type: in vivo; conditions: IP 25 mg/kg/day, 14 injections
How it was run: (§3)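 Eight-week-old male NOD-SCID (NOD.CB17-Prkdcscid/J) mice received 10^7 low-passage cells subcutaneously in 50% Matrigel in the right flank. At an average tumour size of 120 mm3, mice were randomised to test compound 25 mg/kg/day IP or vehicle (5% DMSO) for 14 consecutive days and sacrificed 24 hr after the 14th injection. Caliper volume, (smallest diameter² × largest)/2, was taken three times weekly. Ki-67 IHC was counted per high-power field.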

OCI-Ly1 = test: CFSE dilution proliferation assay; assay type: cell-based, human; conditions: increasing concentrations, 48, 72, and 96 hr
How it was run: (§4)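 Cells were exposed to increasing concentrations of test compound, and CFSE dilution was read by flow cytometry at 48, 72 and 96 hr. 2 × 10^4 cells were acquired per sample, and DAPI staining was used to gate viable cells for analysis.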

[3] = test system: primary human non-GCB DLBCL cells; test: Primary human DLBCL ex vivo viability, trypan blue; assay type: cell-based; conditions: 0.8 µM, 48 hr
How it was run: as §2

[4] = target: MALT1 paracaspase domain (329–728) (Homo sapiens, UniProt Q9UDY8); test: LC-MS covalent modification; assay type: binding
HBL-1 cells [5] = test: Growth inhibition, ATP-based luminescent assay; assay type: cell-based, human; conditions: HBL-1
How it was run: as §1

caspase-8 = caspase-8 (Homo sapiens, UniProt Q14790); test: Caspase selectivity; assay type: biochemical
Sequence of caspase-8 (Q14790 217-374 limits assumed): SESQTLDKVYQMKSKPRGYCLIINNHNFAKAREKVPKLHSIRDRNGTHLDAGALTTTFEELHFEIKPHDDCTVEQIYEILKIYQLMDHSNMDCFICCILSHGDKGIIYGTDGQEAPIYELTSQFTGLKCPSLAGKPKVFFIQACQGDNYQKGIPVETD
Sequence of caspase-8 (Q14790 385-479 limits assumed): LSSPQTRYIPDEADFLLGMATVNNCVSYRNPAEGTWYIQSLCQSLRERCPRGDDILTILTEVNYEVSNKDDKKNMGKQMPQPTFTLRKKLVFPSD

[6] = target: LZ-MALT1 (recombinant MALT1 (340–789) fused with a leucine zipper dimerization motif) (Homo sapiens, UniProt Q9UDY8); test: LZ-MALT1 fluorescence activity assay; assay type: biochemical; conditions: preincubation with compound before Ac-LRSR-AMC
How it was run: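 Recombinant MALT1 (340–789) fused to a leucine zipper dimerization motif was preincubated with test compound (0–25 µM) for 5–90 min. Ac-LRSR-AMC substrate was then added, and AMC release was read by fluorescence at 360 nm excitation and 465 nm emission. Percent inhibition was normalized and plotted against preincubation time.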

HLY-1 cells = test: Growth inhibition, ATP-based luminescent assay; assay type: cell-based, human; conditions: HLY-1, single dose, 48 hr
How it was run: as §1

[7] = test system: nuclear c-REL and p65 in HBL-1 and TMD8 cells; test: Western blots for c-REL and p65 in nuclear extracts; assay type: cell-based, human; conditions: 24 hr, 200 nM for HBL-1 and 500 nM for TMD8
How it was run: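 Nuclear extracts were prepared from HBL-1 cells (200 nM test compound) and TMD8 cells (500 nM) after 24 hr treatment and immunoblotted for c-REL and p65.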

[8] = test system: Z-VRPR-FMK signature genes in HBL-1 and TMD8 cell lines; test: Gene expression profiling, GSEA; assay type: cell-based, human; conditions: GI50 concentrations (HBL-1 200 nM; TMD8 500 nM), 8 hr
OCI-Ly3 cells = test: Growth inhibition, ATP-based luminescent assay; assay type: cell-based, human; conditions: OCI-Ly3, single dose, 48 hr
How it was run: as §1

OCI-Ly1 cells = test: Trypan blue cell number and Annexin V+ DAPI− apoptosis time course, 14 days; assay type: cell-based, human; conditions: treated daily at the doses used for TMD8, 14 days
How it was run: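 Cell lines were dosed with test compound every 24 hr. Every 48 hr for 14 days, cells were counted by trypan blue exclusion and apoptosis was measured as Annexin V+ DAPI− by flow cytometry. Cell number is expressed as % of vehicle at each time point.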

[9] = test system: nuclear c-REL in HBL-1 cells; test: c-REL flow cytometry of whole cells or isolated nuclei; assay type: cell-based, human; conditions: 200 nM MI-2 or 50 µM Z-VRPR-FMK, 24 hr
How it was run: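 HBL-1 cells were exposed for 24 hr to 200 nM test compound, to 50 µM Z-VRPR-FMK as positive control, or to vehicle. c-REL was then measured by flow cytometry in whole cells and in isolated nuclei.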

caspase-3/7 activity = test: Cell-based caspase-3/7 activity and apoptosis inhibition; conditions: at concentrations that suppress MALT1
HBL-1 cells [10] = test: Intracellular concentration by LC-MS; assay type: in vitro ADME, human
How it was run: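 HBL-1 cells were exposed to 0.02, 0.2 or 2 µM test compound for 2 hr, washed three times, and intracellular compound was quantified by LC-MS. For free-drug kinetics, cells at 0.2 µM were sampled at 30 min and at 2, 6, 12, 24 and 48 hr.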

TMD8 xenografts = test: TMD8 xenograft in NOD-SCID mice; assay type: in vivo; conditions: IP 25 mg/kg/day, 14 injections
How it was run: as §3

OCI-Ly10 cells = test: Growth inhibition, ATP-based luminescent assay; assay type: cell-based, human; conditions: OCI-Ly10, single dose, 48 hr
How it was run: as §1

[11] = test system: HBL-1, TMD8, and OCI-Ly10; test: CFSE dilution proliferation assay; assay type: cell-based, human; conditions: increasing concentrations, 48, 72, and 96 hr
How it was run: as §4

[12] = test system: MALT1-mediated cleavage of CYLD in HBL-1 cells; test: MALT1 cleavage of CYLD, western blotting and densitometry; assay type: cell-based, human

COCCOc1nc(-c2ccc(Cl)c(Cl)c2)n(-c2ccc(NC(=O)CCl)cc2)n1 [MI-2]
GI50 (TMD8 cells): 0.5 µM
covalent binding by LC-MS [1]: markedly reduced covalent binding
activity against caspase-3 (caspase-3): little activity
growth inhibition (U2932 cells): resistant
response of primary cases (cell number and viability) [2]: none of the GCBs did
apoptotic cells (TUNEL) relative to vehicle (HBL-1 xenografts): significant increase in apoptotic cells
c-REL nuclear protein in tumor sections (HBL-1 xenografts): reduced c-REL nuclear protein
proliferation (Ki-67 staining) compared to vehicle (HBL-1 xenografts): significant decrease in proliferation
tumor growth versus vehicle (HBL-1 xenografts): profoundly suppressed the growth
proliferation (CFSE dilution) (OCI-Ly1): did not affect OCI-Ly1
response of primary cases (cell number and viability) [3]: two of the non-GCB cases responded
covalent binding by LC-MS [4]: can bind covalently to MALT1
GI50 (HBL-1 cells [5]): 0.2 µM
activity against caspase-8 (caspase-8): little activity
inhibition reached [6]: ~100%
growth inhibition (HLY-1 cells): resistant
nuclear c-REL (western blot) [7]: clear reduction of nuclear c-REL
nuclear p65 levels (western blot) [7]: did not affect p65 levels
enrichment of Z-VRPR-FMK signature (GSEA) [8]: significantly enriched among genes downregulated after MI-2 treatment
GI50 (OCI-Ly3 cells): 0.4 µM
cell number and apoptosis (OCI-Ly1 cells): no effect on OCI-Ly1 cells
nuclear c-REL (flow cytometry) [9]: reduced nuclear c-REL to a similar extent
inhibition of caspase-3/7 activity or apoptosis in cell-based assays (caspase-3/7 activity): did not inhibit
intracellular concentration (HBL-1 cells [10]; HBL-1, 0.2 µM, 2 hr): 5 µM
free intracellular drug (HBL-1 cells [10]; HBL-1, 0.2 µM, by 12 hr): virtually no detectable free MI-2
increase in intracellular concentration (HBL-1 cells [10]; HBL-1 exposed to 0.02, 0.2, or 2 µM for 2 hr, washed three times): 18- to 30 fold
apoptotic cells (TUNEL) relative to vehicle (TMD8 xenografts): significant increase in apoptotic cells
proliferation (Ki-67 staining) compared to vehicle (TMD8 xenografts): significant decrease in proliferation
tumor growth versus vehicle (TMD8 xenografts): profoundly suppressed the growth
GI50 (OCI-Ly10 cells): 0.4 µM
proliferation (CFSE dilution) [11]: substantially inhibited proliferation
inhibition of MALT1 cleavage of CYLD ([12]; HBL-1, 5 µM for 8 hr, Z-VRPR-FMK 50 µM positive control): most potent compound
MALT1-mediated cleavage of CYLD ([12]; HBL-1, increasing concentrations, 24 hr): dose-dependent decrease in MALT1-mediated cleavage
